Data as given in ChEMBL document CHEMBL4118021, “Studies of TAK1-centered polypharmacology with novel covalent TAK1 inhibitors” (Bioorg Med Chem, 2017).
One block for each molecule: values may come before it. Activity calls are given as the source filed them. The rule behind the calls is not given here.

Key:
Assay type in all cases: cell-based
[1] = biological target: Mitogen-activated protein kinase 12 (Homo sapiens) (UniProt P53778); assay: Inhibition of p38g in human SKCO1 cells at 1 uM after 4 hrs using biotin labeled DLKPGNLAVNEDCELK probe by mass-spectrometric analysis relative to control
[2] = biological target: Mitogen-activated protein kinase kinase kinase 11 (Homo sapiens) (UniProt Q16584); assay: Inhibition of MLK3 in human SKCO1 cells at 1 uM after 4 hrs using biotin labeled DLKSNNILLLQPIESDDMEHK probe by mass-spectrometric analysis relative to control
[3] = biological target: Eukaryotic translation initiation factor 2-alpha kinase 3 (Homo sapiens) (UniProt Q9NZJ5); assay: Inhibition of PEK in human SKCO1 cells at 1 uM after 4 hrs using biotin labeled DLKPSNIFFTMDDVVK probe by mass-spectrometric analysis relative to control
[4] = biological target: ATP-dependent 6-phosphofructokinase, liver type (Homo sapiens) (UniProt P17858); assay: Binding affinity to PFKL in human NCI-H358 cells at 1 uM by mass spectrometry based pull down assay
[5] = biological target: Apoptosis-inducing factor 1, mitochondrial (Homo sapiens) (UniProt O95831); assay: Binding affinity to AIFM1 in human NCI-H23 cells at 1 uM by mass spectrometry based pull down assay
Summary of the method: (§1)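 NCI-H23 or NCI-H358 cells were grown and lysed. Lysates were incubated overnight at 4 °C with 1 μM biotinylated covalent probe or DMSO, then pulled down on streptavidin beads. Proteins were run on polyacrylamide gels and stained with Coomassie. Bands were excised, digested and identified by mass spectrometry.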

[6] = biological target: Jupiter microtubule associated homolog 2 (Homo sapiens) (UniProt Q9H910); assay: Binding affinity to HN1L in human NCI-H358 cells at 1 uM by mass spectrometry based pull down assay
[7] = test system: NCI-H358; assay: Binding affinity to PSMA7 in human NCI-H358 cells at 1 uM by mass spectrometry based pull down assay
[8] = biological target: Melanoma-associated antigen 4 (Homo sapiens) (UniProt P43358); assay: Binding affinity to MAGEA4 in human NCI-H23 cells at 1 uM by mass spectrometry based pull down assay
[9] = biological target: ADP-ribosylation factor-like protein 8B (Homo sapiens) (UniProt Q9NVJ2); assay: Binding affinity to ARL8B in human NCI-H23 cells at 1 uM by mass spectrometry based pull down assay
[10] = biological target: 80S Ribosome (Homo sapiens) (UniProt P08865+P42677+P62753+P15880+P23396+P61247+P62701+P22090+P46782+P62081+P62241+P46781+P46783+P62280+P25398+P62277+P62263+P62841+P62244+P62249+P08708+P62269+P39019+P60866+P63220+P62266+P62847+P62851+P62854+P62979+P62857+P62273+P62861+P39023+P36578+P46777+Q02878+P18124+P62424+P62917+P32969+P27635+P62906+P62913+P30050+P26373+P40429+P50914+P61313+P18621+Q07020+Q02543+P84098+P46778+P35268+P62829+P62750+P83731+P61254+P61353+P46776+P46779+P47914+P62888+P62899+P62910+P49207+P42766+P18077+Q9Y3U8+P83881+P61927+P61513+P63173+P62891+P62945+P05388+P05386); assay: Binding affinity to RPL26 in human NCI-H358 cells at 1 uM by mass spectrometry based pull down assay
[11] = biological target: 14-3-3 protein gamma (Homo sapiens) (UniProt P61981); assay: Binding affinity to YWHAG in human NCI-H23 cells at 1 uM by mass spectrometry based pull down assay
[12] = biological target: AP-2 complex subunit alpha-1 (Homo sapiens) (UniProt O95782); assay: Binding affinity to AP2A1 in human NCI-H358 cells at 1 uM by mass spectrometry based pull down assay
[13] = biological target: Myeloid leukemia factor 2 (Homo sapiens) (UniProt Q15773); assay: Binding affinity to MLF2 in human NCI-H23 cells at 1 uM by mass spectrometry based pull down assay
[14] = biological target: Alpha-2-HS-glycoprotein (Homo sapiens) (UniProt P02765); assay: Binding affinity to AHSG in human NCI-H23 cells at 1 uM by mass spectrometry based pull down assay; summary of the method: as §1
[15] = biological target: Aurora kinase B (Homo sapiens) (UniProt Q96GD4); assay: Binding affinity to AURKB in human NCI-H358 cells at 1 uM by mass spectrometry based pull down assay
[16] = biological target: Vasodilator-stimulated phosphoprotein (Homo sapiens) (UniProt P50552); assay: Binding affinity to VASP in human NCI-H23 cells at 1 uM by mass spectrometry based pull down assay
[17] = biological target: Arginine--tRNA ligase, cytoplasmic (Homo sapiens) (UniProt P54136); assay: Binding affinity to RARS in human NCI-H358 cells at 1 uM by mass spectrometry based pull down assay
[18] = biological target: (E3-independent) E2 ubiquitin-conjugating enzyme (Homo sapiens) (UniProt Q9C0C9); assay: Binding affinity to UBE2O in human NCI-H358 cells at 1 uM by mass spectrometry based pull down assay
[19] = biological target: Dual specificity mitogen-activated protein kinase kinase 2 (Homo sapiens) (UniProt P36507); assay: Binding affinity to MAP2K2 in human NCI-H358 cells at 1 uM by mass spectrometry based pull down assay
[20] = biological target: Eukaryotic translation initiation factor 6 (Homo sapiens) (UniProt P56537); assay: Binding affinity to EIF6 in human NCI-H23 cells at 1 uM by mass spectrometry based pull down assay
[21] = biological target: Probable ATP-dependent RNA helicase DDX5 (Homo sapiens) (UniProt P17844); assay: Binding affinity to DDX5 in human NCI-H23 cells at 1 uM by mass spectrometry based pull down assay
[22] = biological target: Glutamate--cysteine ligase regulatory subunit (Homo sapiens) (UniProt P48507); assay: Binding affinity to GCLM in human NCI-H23 cells at 1 uM by mass spectrometry based pull down assay
[23] = biological target: Cyclin-dependent kinase 5 (Homo sapiens) (UniProt Q00535); assay: Binding affinity to CDK5 in human NCI-H23 cells at 1 uM by mass spectrometry based pull down assay
[24] = biological target: Y-box-binding protein 3 (Homo sapiens) (UniProt P16989); assay: Binding affinity to YBX3 in human NCI-H23 cells at 1 uM by mass spectrometry based pull down assay
[25] = biological target: Ubiquitin-like modifier-activating enzyme 1 (Homo sapiens) (UniProt P22314); assay: Binding affinity to UBA1 in human NCI-H358 cells at 1 uM by mass spectrometry based pull down assay
[26] = test system: NCI-H358; assay: Binding affinity to PTGES3L-AARSD1 in human NCI-H358 cells at 1 uM by mass spectrometry based pull down assay
[27] = biological target: Myosin regulatory light chain 12B (Homo sapiens) (UniProt O14950); assay: Binding affinity to MYL12B in human NCI-H358 cells at 1 uM by mass spectrometry based pull down assay

Sequence of Vasodilator-stimulated phosphoprotein (Homo sapiens) (P50552 whole entry): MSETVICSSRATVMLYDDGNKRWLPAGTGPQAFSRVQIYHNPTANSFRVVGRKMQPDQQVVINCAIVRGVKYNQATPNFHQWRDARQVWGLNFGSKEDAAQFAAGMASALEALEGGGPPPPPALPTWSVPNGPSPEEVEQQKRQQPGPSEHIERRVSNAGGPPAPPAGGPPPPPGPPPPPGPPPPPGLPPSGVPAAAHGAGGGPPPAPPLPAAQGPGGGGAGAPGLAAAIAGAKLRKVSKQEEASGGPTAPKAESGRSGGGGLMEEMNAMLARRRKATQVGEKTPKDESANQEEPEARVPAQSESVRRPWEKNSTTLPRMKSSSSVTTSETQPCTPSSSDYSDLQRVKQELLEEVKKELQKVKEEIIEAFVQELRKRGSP
Sequence of Y-box-binding protein 3 (Homo sapiens) (P16989 whole entry): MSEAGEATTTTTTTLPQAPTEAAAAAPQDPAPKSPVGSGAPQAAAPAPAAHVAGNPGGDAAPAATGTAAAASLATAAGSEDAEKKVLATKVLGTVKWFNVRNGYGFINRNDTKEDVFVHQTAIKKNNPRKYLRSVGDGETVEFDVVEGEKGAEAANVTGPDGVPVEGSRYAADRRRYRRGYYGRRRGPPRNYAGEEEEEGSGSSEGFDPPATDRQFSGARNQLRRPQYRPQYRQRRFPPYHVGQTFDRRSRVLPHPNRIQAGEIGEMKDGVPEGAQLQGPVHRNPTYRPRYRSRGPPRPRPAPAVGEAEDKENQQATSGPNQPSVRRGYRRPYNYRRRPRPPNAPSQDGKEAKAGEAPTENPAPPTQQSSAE
Sequence of Mitogen-activated protein kinase kinase kinase 11 (Homo sapiens) (Q16584 whole entry, looked up): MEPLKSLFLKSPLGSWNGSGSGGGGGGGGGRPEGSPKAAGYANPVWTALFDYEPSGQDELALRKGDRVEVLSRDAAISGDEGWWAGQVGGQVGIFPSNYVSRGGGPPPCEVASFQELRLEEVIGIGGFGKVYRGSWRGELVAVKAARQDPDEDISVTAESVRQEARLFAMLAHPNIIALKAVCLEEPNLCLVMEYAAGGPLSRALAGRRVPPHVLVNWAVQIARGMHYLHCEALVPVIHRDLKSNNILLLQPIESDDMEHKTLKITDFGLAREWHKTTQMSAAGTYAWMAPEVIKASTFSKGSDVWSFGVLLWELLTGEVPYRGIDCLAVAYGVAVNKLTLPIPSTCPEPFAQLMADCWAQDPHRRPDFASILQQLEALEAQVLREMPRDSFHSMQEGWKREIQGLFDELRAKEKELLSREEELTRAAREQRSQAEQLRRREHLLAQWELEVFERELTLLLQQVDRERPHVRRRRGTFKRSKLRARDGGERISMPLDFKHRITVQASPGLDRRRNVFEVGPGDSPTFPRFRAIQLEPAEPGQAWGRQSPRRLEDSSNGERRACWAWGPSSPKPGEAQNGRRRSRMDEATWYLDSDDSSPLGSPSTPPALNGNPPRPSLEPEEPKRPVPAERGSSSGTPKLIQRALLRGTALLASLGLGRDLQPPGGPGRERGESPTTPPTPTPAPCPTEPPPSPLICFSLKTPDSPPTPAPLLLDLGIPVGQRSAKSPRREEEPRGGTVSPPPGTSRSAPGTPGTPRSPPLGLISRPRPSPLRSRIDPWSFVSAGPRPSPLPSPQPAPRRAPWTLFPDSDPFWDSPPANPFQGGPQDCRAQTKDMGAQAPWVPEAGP
Sequence of (E3-independent) E2 ubiquitin-conjugating enzyme (Homo sapiens) (Q9C0C9 whole entry): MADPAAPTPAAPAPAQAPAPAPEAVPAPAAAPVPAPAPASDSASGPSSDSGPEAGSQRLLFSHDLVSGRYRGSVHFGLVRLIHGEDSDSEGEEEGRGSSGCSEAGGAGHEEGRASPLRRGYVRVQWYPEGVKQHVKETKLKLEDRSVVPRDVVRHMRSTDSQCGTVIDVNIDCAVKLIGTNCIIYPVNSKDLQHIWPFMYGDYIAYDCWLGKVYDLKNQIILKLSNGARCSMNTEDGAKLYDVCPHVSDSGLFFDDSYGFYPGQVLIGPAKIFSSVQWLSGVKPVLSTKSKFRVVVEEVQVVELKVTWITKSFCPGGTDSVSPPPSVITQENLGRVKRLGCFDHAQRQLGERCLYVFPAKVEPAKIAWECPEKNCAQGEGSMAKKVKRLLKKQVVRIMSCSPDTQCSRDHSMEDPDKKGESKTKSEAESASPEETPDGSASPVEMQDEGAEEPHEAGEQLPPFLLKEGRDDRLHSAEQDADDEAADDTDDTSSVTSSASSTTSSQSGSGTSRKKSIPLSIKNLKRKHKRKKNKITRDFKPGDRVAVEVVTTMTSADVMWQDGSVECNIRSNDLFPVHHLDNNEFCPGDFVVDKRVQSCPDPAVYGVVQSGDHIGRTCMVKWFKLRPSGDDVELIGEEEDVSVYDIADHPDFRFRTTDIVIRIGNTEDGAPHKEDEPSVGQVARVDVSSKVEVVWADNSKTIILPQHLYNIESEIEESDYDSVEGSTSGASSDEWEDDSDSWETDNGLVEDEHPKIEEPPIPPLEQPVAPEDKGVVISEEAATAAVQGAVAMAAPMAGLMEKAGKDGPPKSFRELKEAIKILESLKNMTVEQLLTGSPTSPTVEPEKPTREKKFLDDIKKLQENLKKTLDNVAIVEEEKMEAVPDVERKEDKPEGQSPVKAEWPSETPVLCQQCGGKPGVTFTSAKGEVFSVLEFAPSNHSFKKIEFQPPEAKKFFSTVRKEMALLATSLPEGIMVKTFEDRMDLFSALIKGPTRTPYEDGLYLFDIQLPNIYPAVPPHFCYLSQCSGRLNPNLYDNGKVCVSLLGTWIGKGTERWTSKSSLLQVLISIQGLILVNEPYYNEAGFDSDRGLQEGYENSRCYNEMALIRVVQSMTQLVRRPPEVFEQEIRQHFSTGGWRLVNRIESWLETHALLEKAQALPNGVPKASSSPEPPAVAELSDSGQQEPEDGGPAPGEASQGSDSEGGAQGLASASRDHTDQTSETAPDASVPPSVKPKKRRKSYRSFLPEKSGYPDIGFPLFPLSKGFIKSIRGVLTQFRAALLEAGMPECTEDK
Sequence of Aurora kinase B (Homo sapiens) (Q96GD4 whole entry): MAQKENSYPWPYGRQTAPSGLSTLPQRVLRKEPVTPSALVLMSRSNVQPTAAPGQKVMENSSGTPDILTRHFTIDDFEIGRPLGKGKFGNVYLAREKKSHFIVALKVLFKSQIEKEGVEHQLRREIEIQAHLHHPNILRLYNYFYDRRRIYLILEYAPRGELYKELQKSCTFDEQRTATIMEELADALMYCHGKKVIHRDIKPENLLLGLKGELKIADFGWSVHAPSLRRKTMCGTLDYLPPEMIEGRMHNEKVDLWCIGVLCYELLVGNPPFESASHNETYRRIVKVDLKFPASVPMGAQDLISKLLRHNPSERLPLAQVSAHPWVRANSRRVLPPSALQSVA
Sequence of Arginine--tRNA ligase, cytoplasmic (Homo sapiens) (P54136 whole entry): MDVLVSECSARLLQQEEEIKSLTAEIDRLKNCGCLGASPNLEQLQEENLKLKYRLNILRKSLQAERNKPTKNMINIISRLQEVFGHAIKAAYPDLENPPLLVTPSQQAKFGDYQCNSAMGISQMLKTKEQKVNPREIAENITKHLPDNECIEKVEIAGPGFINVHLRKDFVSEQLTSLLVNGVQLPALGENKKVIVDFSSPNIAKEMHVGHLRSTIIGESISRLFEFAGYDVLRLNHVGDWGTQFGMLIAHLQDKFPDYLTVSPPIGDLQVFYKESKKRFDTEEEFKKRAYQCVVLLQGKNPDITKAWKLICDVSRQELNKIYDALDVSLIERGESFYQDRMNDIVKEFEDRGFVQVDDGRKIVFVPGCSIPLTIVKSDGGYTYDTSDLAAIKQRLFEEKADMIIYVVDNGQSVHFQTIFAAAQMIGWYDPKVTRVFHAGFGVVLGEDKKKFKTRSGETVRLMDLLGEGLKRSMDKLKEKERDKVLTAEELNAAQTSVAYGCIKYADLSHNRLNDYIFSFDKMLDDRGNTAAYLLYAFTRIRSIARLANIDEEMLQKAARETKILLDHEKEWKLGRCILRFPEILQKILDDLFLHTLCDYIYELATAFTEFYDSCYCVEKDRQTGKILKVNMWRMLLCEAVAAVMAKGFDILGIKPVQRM
Sequence of Eukaryotic translation initiation factor 2-alpha kinase 3 (Homo sapiens) (Q9NZJ5 whole entry): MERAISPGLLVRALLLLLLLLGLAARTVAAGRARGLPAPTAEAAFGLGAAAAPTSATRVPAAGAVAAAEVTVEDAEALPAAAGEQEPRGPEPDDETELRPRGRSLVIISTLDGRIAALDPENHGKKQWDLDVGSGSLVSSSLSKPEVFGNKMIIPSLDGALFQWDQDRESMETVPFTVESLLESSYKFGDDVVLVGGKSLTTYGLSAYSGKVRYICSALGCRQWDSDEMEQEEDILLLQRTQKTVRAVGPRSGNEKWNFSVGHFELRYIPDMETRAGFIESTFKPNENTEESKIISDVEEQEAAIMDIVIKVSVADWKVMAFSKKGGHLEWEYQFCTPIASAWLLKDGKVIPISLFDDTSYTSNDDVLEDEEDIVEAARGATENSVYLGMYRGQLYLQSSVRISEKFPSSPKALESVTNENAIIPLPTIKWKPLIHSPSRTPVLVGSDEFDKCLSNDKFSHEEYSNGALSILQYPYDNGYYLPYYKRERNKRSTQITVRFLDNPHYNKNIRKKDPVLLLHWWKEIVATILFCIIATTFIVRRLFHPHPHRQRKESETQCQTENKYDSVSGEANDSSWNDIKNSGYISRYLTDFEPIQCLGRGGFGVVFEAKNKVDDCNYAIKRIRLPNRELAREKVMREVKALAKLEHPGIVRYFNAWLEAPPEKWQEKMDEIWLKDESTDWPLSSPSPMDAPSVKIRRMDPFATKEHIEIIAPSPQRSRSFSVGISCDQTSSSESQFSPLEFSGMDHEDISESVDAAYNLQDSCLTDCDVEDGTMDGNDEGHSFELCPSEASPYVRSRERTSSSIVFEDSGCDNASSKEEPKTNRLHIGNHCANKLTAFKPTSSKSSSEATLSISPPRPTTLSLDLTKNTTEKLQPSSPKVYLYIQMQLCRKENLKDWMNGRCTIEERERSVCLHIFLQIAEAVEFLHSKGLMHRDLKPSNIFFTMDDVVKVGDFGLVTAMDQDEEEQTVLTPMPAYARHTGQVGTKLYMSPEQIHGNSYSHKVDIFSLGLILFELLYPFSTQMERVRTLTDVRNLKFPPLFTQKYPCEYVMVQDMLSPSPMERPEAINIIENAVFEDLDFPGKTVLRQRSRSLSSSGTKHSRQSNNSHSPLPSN

SMILES: C=CC(=O)Nc1ccccc1Nc1nc(Nc2ccc(N3CCN(C)CC3)cc2)ncc1Cl
inhibition [1]: -8.5%

SMILES: COc1cc(O)c2c(c1)/C=C/C[C@H](O)[C@H](O)C(=O)/C=C\C[C@H](C)OC2=O
inhibition [2]: -1.7%
inhibition [3]: -10%

Activity [4]: Active
Activity [5]: Active
Activity [6]: Active
Activity [8]: Active
Activity [9]: Active
Activity [10]: Active
Activity [11]: Active
Activity [12]: Active
Activity [13]: Active
Activity [14]: Active
Activity [15]: Active
Activity [16]: Active
Activity [17]: Active
Activity [18]: Active
Activity [19]: Active
Activity [20]: Active
Activity [21]: Active
Activity [22]: Active
Activity [23]: Active
Activity [24]: Active
Activity [25]: Active
Activity [27]: Active
SMILES: C=CC(=O)Nc1ccccc1Nc1nc(Nc2ccc(N3CCN(CCOCCOCCOCCNC(=O)CCCC[C@@H]4SC[C@@H]5NC(=O)N[C@@H]54)CC3)cc2)ncc1Cl
Activity [7]: Active
Activity [26]: Active
